Results filed as inconclusive are left out.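 How the source made its calls, unless noted: active means inhibition over a set limit, the all-compound mean plus 3 SD, in both replicate runs; inconclusive means over that limit in just one replicate run; inactive means at or under that limit in both runs.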
Tests used:
[1] = OD615 S. cerevisiae growth inhibition, permissive medium, pilot counter-assay, permissive growth control for S. cerevisiae lifespan shortening project (AID 705;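 active means growth inhibition above 25% in both replicates, a cutoff set 3 SD above the mean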); details: OD615, 24 h, at 10 µM, stronger effect = higher value
Procedure, shortened: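 assay system = Saccharomyces cerevisiae strain carrying genetically modified DeaD replicative-lifespan system | technique = absorbance (optical density) at 615 nm | buffer or medium = permissive raffinose/galactose medium | timing = cells pre-grown 4 h, then 24 h compound exposure, 30 °C humidified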

[2] = Restrictive medium S. cerevisiae growth inhibition, OD615, pilot screen of yeast lifespan reduction project, restrictive growth control (AID 706;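 active means growth inhibition above a set limit, 3 SD over mean compound inhibition, in both replicates, cut at about 43% in these data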;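 further: modified DeaD lifespan yeast strain shifted to restrictive glucose medium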); details: OD615, 48 h, at 10 µM, stronger effect = higher value
Procedure, shortened: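 System: modified S. cerevisiae. Buffer or medium: CSMM-D glucose medium. Incubation: 4 h pre-growth plus 48 h compound exposure, 30 °C. Detection: absorbance (optical density) measured at 615 nm.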

[3] = viability gain of MRP-1-high H69AR cells under doxorubicin, pilot screen, MRP-1 activator project, CellTiter-Glo, duplicate (AID 807;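 active means viability increase at or above a cutoff of the median across tested compounds plus 3 SD, cut at about 8.5% in these data, passing the limit was not always enough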;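 further: compound pretreatment 18-22 h then 72 h combined with doxorubicin; 0% = doxorubicin alone and 100% = vehicle without doxorubicin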); details: H69AR viability with doxorubicin, CellTiter-Glo luminescence; at 10 µM; stronger effect = higher value
[4] = growth suppression of beta-catenin knockout HCT116, pilot screen, human colon tumor cells (AID 823;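 active means cell viability at or below a set limit in both duplicate runs, the limit being the all-compound median minus 4 SD, cut at about 23% in these data, passing the limit was not always enough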;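 further: 0% = wells killed by 20 µM Hyamine and 100% = untreated DMSO cell wells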); details: CellTiter-Glo, 60 h, at 10 µM, stronger effect = lower value
[5] = growth suppression of PTEN-deleted HCT116, pilot screen, cell-based, HCT116 clonal line, CellTiter-Glo (AID 824;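 active means viability at or below 27.92% in each of two runs, the all-compound median minus 4 SD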;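 further: 0% = 20 µM Hyamine control and 100% = vehicle cell control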); details: 60 h, at 10 µM, stronger effect = lower value
[6] = inhibitors of the yeast RAM network, pilot screen, dse1pr::URA3 reporter, 5-FOA selection (AID 869);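 further: 0% = DMSO wells with no growth and 100% = 10 µM 1-NA-PP1 with full growth; RAM network block rescues cells from 5-FOA so hits raise OD615 growth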; details: S. cerevisiae dse1pr::URA3 5-FOA growth, OD615, 2 d; at 10 µM; stronger effect = higher value; strain carries analog-sensitive mutant Cbk1 kinase
[7] = RAM signaling pathway blockade in yeast – S. cerevisiae, Pdr1DBD-CYC8 efflux-inhibited sensitized strain, primary screen (AID 1298;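 active means RAM network inhibition above 8.4% in each of two replicates, 3 SD over the compound average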;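 further: 0% = DMSO untreated cells without growth and 100% = 10 µM 1-NA-PP1 full growth; higher means more yeast growth rescued from 5-FOA killing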); details: S. cerevisiae cbk1-as DSE1-URA3 strain, 5-FOA growth OD615, 2 d; at 50 µM; stronger effect = higher value

O=C(Nc1ccc(F)cc1F)N1CCN(C/C=C/c2ccccc2)CC1
inactive: growth inhibition [1] -1.48% | growth inhibition [2] 2.67% | viability increase [3] 0.1% | viability [4] 86.7% | viability [5] 89% | inhibition [6] 2.04% | RAM network inhibition [7] 0.95%

CC(C)c1ccc(C2CC(=O)N3CN(C)CSC3=C2C#N)cc1 (configuration not stated)
inactive: growth inhibition [1] 4.19% | growth inhibition [2] 25% | viability increase [3] -4.3% | viability [4] 91.4% | viability [5] 93.9% | inhibition [6] 1.75% | RAM network inhibition [7] -0.52%

CC1(C)CC(=O)c2cc(C(=O)N3CCN(CCO)CC3)c(=O)n(-c3ccc(Cl)cc3)c2C1
inactive: growth inhibition [1] -6.56% | growth inhibition [2] -25.4% | viability increase [3] -0.93% | viability [4] 103% | viability [5] 100% | inhibition [6] 1.81% | RAM network inhibition [7] 3.06%

Cn1c(=O)oc2cc(S(=O)(=O)NCCN3CCN(c4ccccc4F)CC3)ccc21
inactive: growth inhibition [1] -14.7% | growth inhibition [2] 0.235% | viability increase [3] -2.88% | viability [4] 100% | viability [5] 88.8% | inhibition [6] 0.835% | RAM network inhibition [7] 1.48%

O=C(O)CCn1c(=O)[nH]c2ccccc2c1=O
inactive: growth inhibition [1] -6.32% | growth inhibition [2] -15.1% | viability increase [3] 0.62% | viability [4] 109% | viability [5] 105% | inhibition [6] 1.34% | RAM network inhibition [7] 0.63%

CC1(C(=O)NCc2cccnc2)CCC(=O)N1Cc1cccs1 (configuration not stated)
inactive: growth inhibition [1] -2.29% | growth inhibition [2] -1.24% | viability increase [3] 0.38% | viability [4] 108% | viability [5] 102% | inhibition [6] 0% | RAM network inhibition [7] 3.95%

COc1ccc(C2C(C(=O)NC(C)C)c3ccccc3C(=O)N2C)cc1OC (configuration not stated)
inactive: growth inhibition [1] -12.9% | growth inhibition [2] -13.2% | viability increase [3] -0.58% | viability [4] 105% | viability [5] 101% | inhibition [6] 0.95% | RAM network inhibition [7] 5.34%

Cc1cc(Nc2ccc(F)cc2Cl)n2nc(C)nc2n1
inactive: growth inhibition [1] -9.76% | growth inhibition [2] -13% | viability increase [3] -0.59% | viability [4] 109% | viability [5] 99.6% | inhibition [6] 1.51% | RAM network inhibition [7] 2.31%

N#CCCN1CCN(C(CNS(=O)(=O)c2ccc(Cl)cc2)c2ccccc2)CC1 (configuration not stated)
inactive: growth inhibition [1] -11.4% | growth inhibition [2] -16.5% | viability increase [3] -1.72% | viability [4] 95.3% | viability [5] 94.8% | inhibition [6] 1.9% | RAM network inhibition [7] 6.39%

CCOc1ccccc1N1CCN(C(=O)c2cc(C)oc2C)CC1
inactive: growth inhibition [1] -10.5% | growth inhibition [2] -5.64% | viability increase [3] -3.37% | viability [4] 89.2% | viability [5] 93.9% | inhibition [6] 0.04% | RAM network inhibition [7] 0.7%

CCOC(=O)C1Cn2c(nc3c(c2=O)C(C)(C)Cc2ccccc2-3)S1 (configuration not stated)
inactive: growth inhibition [1] -1.77% | growth inhibition [2] 2.82% | viability increase [3] 0.36% | viability [4] 90.2% | viability [5] 88.5% | inhibition [6] 3.48% | RAM network inhibition [7] 8.31%

CCOc1ccc(OCC)c(S(=O)(=O)NCc2ccc3c(c2)OCO3)c1
inactive: growth inhibition [1] -9.29% | growth inhibition [2] -2.62% | viability increase [3] -2.97% | viability [4] 95.1% | viability [5] 96.5% | inhibition [6] 1.52% | RAM network inhibition [7] 5.31%

Cn1cnnc1SCCC(=O)Nc1ccccc1
inactive: growth inhibition [1] 6.46% | growth inhibition [2] 0.795% | viability increase [3] -1.01% | viability [4] 101% | viability [5] 99.5% | inhibition [6] 1.14% | RAM network inhibition [7] 2.5%

CCOc1ccc(CC(=O)NCc2cn3c(C)csc3n2)cc1
inactive: growth inhibition [1] -5.88% | growth inhibition [2] 12.6% | viability increase [3] -0.15% | viability [4] 97.4% | viability [5] 102% | inhibition [6] 1.14% | RAM network inhibition [7] 6.38%

O=C(O)c1cccc(CN2C(=O)CSC2=O)c1
inactive: growth inhibition [1] -9.39% | growth inhibition [2] -12.3% | viability increase [3] -0.3% | viability [4] 95.7% | viability [5] 97.5% | inhibition [6] 0.91% | RAM network inhibition [7] 1.41%

CC(=O)NC(C)c1nc2ccccc2n1Cc1ccccc1F (configuration not stated)
inactive: growth inhibition [1] -5.38% | growth inhibition [2] -3.36% | viability increase [3] 0.25% | viability [4] 102% | viability [5] 93.8% | inhibition [6] 3.67% | RAM network inhibition [7] 5.71%

CCCCOc1ccc(NC(=O)C2CC=CCC2C(=O)O)cc1 (configuration not stated)
inactive: growth inhibition [1] -5.44% | growth inhibition [2] -26.4% | viability increase [3] -2.19% | viability [4] 81.9% | viability [5] 79.5% | inhibition [6] 0.51% | RAM network inhibition [7] 0.37%

CCCSC1=C(C#N)C(c2ccc(Cl)cc2Cl)CC(=O)N1 (configuration not stated)
inactive: growth inhibition [1] 3.83% | growth inhibition [2] 24% | viability increase [3] -1.42% | viability [4] 83.5% | viability [5] 79.4% | inhibition [6] 1.54% | RAM network inhibition [7] 3.58%

O=C1C2CCCN2C(c2ccc(F)cc2)N1c1cccc(Cl)c1 (configuration not stated)
inactive: growth inhibition [1] -1.56% | growth inhibition [2] 0.01% | viability increase [3] -0.91% | viability [4] 102% | viability [5] 99.6% | inhibition [6] 0.63% | RAM network inhibition [7] 2.38%

Cc1cc(NC(=O)c2cc(C3CC3)on2)n(-c2ccccc2)n1
inactive: growth inhibition [1] -16.2% | growth inhibition [2] -17.8% | viability increase [3] -0.45% | viability [4] 101% | viability [5] 99.6% | inhibition [6] 0.355% | RAM network inhibition [7] 8.58%

C=C(C)CSC1=C(C#N)C(c2ccccc2)CC(=O)N1 (configuration not stated)
inactive: growth inhibition [1] -13.1% | growth inhibition [2] -8.52% | viability increase [3] -2.09% | viability [4] 86.6% | viability [5] 84.1% | inhibition [6] 0.55% | RAM network inhibition [7] 4.86%

CC(=O)c1c(Nc2ccc3c(c2)OCCO3)oc(C)cc1=O
inactive: growth inhibition [1] -21.9% | growth inhibition [2] 0.47% | viability increase [3] -5.39% | viability [4] 110% | viability [5] 100% | inhibition [6] 0.68% | RAM network inhibition [7] -2.1%

Nc1c(C(=O)NCc2cccnc2)sc(=S)n1-c1ccccc1
inactive: growth inhibition [1] 11.3% | growth inhibition [2] 25.7% | viability increase [3] -1.61% | viability [4] 90.3% | viability [5] 83.6% | inhibition [6] 2.5% | RAM network inhibition [7] 2.58%

CC1=C(C(N)=O)C(c2ccccn2)n2nc(SCc3ccccc3Cl)nc2N1 (configuration not stated)
inactive: growth inhibition [1] -4.42% | growth inhibition [2] -12.1% | viability increase [3] -1.33% | viability [4] 90.5% | viability [5] 83.3% | inhibition [6] 1.04% | RAM network inhibition [7] 0.26%

COCCOC(=O)C1=C(C)NC2=C(C(=O)CC(C)(C)C2)C1c1ccc2c(c1)OCO2 (configuration not stated)
inactive: growth inhibition [1] -5.88% | growth inhibition [2] -4.59% | viability increase [3] -1.42% | viability [4] 92.9% | viability [5] 87.4% | inhibition [6] 0.175% | RAM network inhibition [7] 2.6%

Cn1c(NC(=O)c2cc(Cl)ccc2Cl)cc(=O)n(C)c1=O
inactive: growth inhibition [1] 4.47% | growth inhibition [2] 3.21% | viability increase [3] -2.52% | viability [4] 99.9% | viability [5] 94.7% | inhibition [6] 1.17% | RAM network inhibition [7] 1.45%

COc1ccc(-c2nn(CC(=O)N(C)C)c(=O)c3ccccc23)cc1
inactive: growth inhibition [1] -7.62% | growth inhibition [2] -6.71% | viability increase [3] -1.08% | viability [4] 99.8% | viability [5] 86.4% | inhibition [6] 1.01% | RAM network inhibition [7] 0.6%

COc1ccc(N2CSC3=C(C#N)C(c4cccc(OC)c4OC)CC(=O)N3C2)cc1 (configuration not stated)
inactive: growth inhibition [1] -1.74% | growth inhibition [2] 26.5% | viability increase [3] -4.01% | viability [4] 95.6% | viability [5] 92.6% | inhibition [6] 1.48% | RAM network inhibition [7] 3.83%

Cc1csc2nc(CNC(=O)C3CC=CCC3C(=O)O)cn12 (configuration not stated)
inactive: growth inhibition [1] -3.37% | growth inhibition [2] 16.7% | viability increase [3] -2.9% | viability [4] 93.7% | viability [5] 94% | inhibition [6] 2.62% | RAM network inhibition [7] -0.42%

COc1ccc(C2CC(c3ccc(F)cc3)Nc3nc(N)nn32)cc1 (configuration not stated)
inactive: growth inhibition [1] -3.94% | growth inhibition [2] 11.2% | viability increase [3] 0.02% | viability [4] 98.1% | viability [5] 94.4% | inhibition [6] 1% | RAM network inhibition [7] 6.59%

Cc1ccc(NC(=O)c2cc(-c3cccc(O)c3)on2)cc1C
inactive: growth inhibition [1] -19.1% | growth inhibition [2] -5.78% | viability increase [3] -0.54% | viability [4] 92.1% | viability [5] 87% | inhibition [6] 3.14% | RAM network inhibition [7] 4.28%

Cc1ccc2oc(=O)c3cnn(CC(=O)NC4CCN(Cc5ccccc5)CC4)c3c2c1
inactive: growth inhibition [1] -4.11% | growth inhibition [2] 0.24% | viability increase [3] -3.78% | viability [4] 88.3% | viability [5] 92% | inhibition [6] 1.77% | RAM network inhibition [7] 0.57%

Cc1ccc(-c2nn(-c3ccccc3)cc2C(=O)N2CCOCC2)cc1
inactive: growth inhibition [1] -8.14% | growth inhibition [2] -8.34% | viability increase [3] -2.21% | viability [4] 97.5% | viability [5] 89% | inhibition [6] 0.805% | RAM network inhibition [7] 12.4%

CCOC(=O)Cc1csc(NC(NC(=O)CC)(C(F)(F)F)C(F)(F)F)n1
inactive: growth inhibition [1] 0.765% | growth inhibition [2] -2.19% | viability increase [3] -0.75% | viability [4] 99.6% | viability [5] 96.7% | inhibition [6] 3.13% | RAM network inhibition [7] 6.43%

COc1cccc(OCCCCSc2ncccn2)c1
inactive: growth inhibition [1] 0.33% | growth inhibition [2] 4.57% | viability increase [3] -2.94% | viability [4] 93.2% | viability [5] 90.2% | inhibition [6] -0.22% | RAM network inhibition [7] 4.14%

CC(C)Cc1cc(C(=O)Nc2cc(Cl)ccc2Cl)no1
inactive: growth inhibition [1] -14.2% | growth inhibition [2] -0.125% | viability increase [3] -2.35% | viability [4] 104% | viability [5] 98% | inhibition [6] 3.71% | RAM network inhibition [7] 1.67%

From PubChem BioAssay
